The text below walks through data of ChEMBL document CHEMBL4725360, “Optimization of Acetazolamide-Based Scaffold as Potent Inhibitors of Vancomycin-Resistant Enterococcus” (J Med Chem, 2020).

Data set [1] is described as follows: Cytotoxicity against human Caco2 cells incubated for 2 hrs by MTS assay. It counts as cell-based. Particulars: Caco-2 cells. The gist of the method:
(§1)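 Caco-2 cells maintained in DMEM with 10% FBS, non-essential amino acids and penicillin-streptomycin at 37 °C, 5% CO₂. Compound exposure for 2 h in serum-free medium at several concentrations; DMSO-matched controls. Viability expressed relative to DMSO controls (mean ± SD), and CC₅₀ derived.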
(In general: Tetrazolium dyes change colour on reduction, which living cells bring about.)

The test system of data set [2] is Enterococcus faecium. The experiment in a line: Antibacterial activity against Enterococcus faecium HM968 incubated for 18 to 20 hrs under aerobic condition by CLSI protocol based broth microdilution assay. Format: functional. The note with it: time hrs 18-20. An outline of the steps:
(§2)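 Broth microdilution per CLSI. Strains grown aerobically overnight on trypticase soy agar at 37 °C. Inoculum set to 0.5 McFarland, diluted in trypticase soy broth to about 5 × 10⁵ CFU/mL. Agents serially diluted, plates incubated aerobically at 37 °C for 18–20 h. MIC is the lowest concentration with no visible growth. Compound stocks 10 mg/mL in DMSO.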
A general note: Broth dilution looks for growth in wells or tubes with falling amounts of substance.

Data set [3] concerns Enterococcus faecium. In words: Antibacterial activity against Enterococcus faecium NR-31914 incubated for 18 to 20 hrs under aerobic condition by CLSI protocol based broth microdilution assay. It counts as functional. The note with it: time hrs 18-20. The gist of the method: as §2
Data set [4] relates to Enterococcus faecalis. The experiment in a line: Antibacterial activity against Enterococcus faecalis NR-31975 incubated for 18 to 20 hrs under aerobic condition by CLSI protocol based broth microdilution assay. It counts as functional, organism-based. Particulars: time hrs 18-20. An outline of the steps: as §2
Data set [5] deals with Enterococcus faecium. The experiment in a line: Antibacterial activity against Enterococcus faecium NR-31916 incubated for 18 to 20 hrs under aerobic condition by CLSI protocol based broth microdilution assay. The note with it: time hrs 18-20. It counts as functional. The gist of the method:
as §2

Data set [6] relates to Enterococcus faecalis. In words: Antibacterial activity against Enterococcus faecalis HM-335 incubated for 18 to 20 hrs under aerobic condition by CLSI protocol based broth microdilution assay. Particulars: time hrs 18-20. Format: functional. The gist of the method: as §2
In data set [7] the test system is Enterococcus faecium. In words: Antibacterial activity against Enterococcus faecium NR-31971 incubated for 18 to 20 hrs under aerobic condition by CLSI protocol based broth microdilution assay. It counts as functional. The note with it: time hrs 18-20. An outline of the steps: as §2
The test system of data set [8] is Enterococcus faecium. The experiment in a line: Antibacterial activity against Enterococcus faecium NR-32065 incubated for 18 to 20 hrs under aerobic condition by CLSI protocol based broth microdilution assay. It counts as functional. Particulars: time hrs 18-20. An outline of the steps: as §2
Data set [9] has as its system Enterococcus faecium. The experiment in a line: Antibacterial activity against Enterococcus faecium NR-31903 incubated for 18 to 20 hrs under aerobic condition by CLSI protocol based broth microdilution assay. Format: functional. Particulars: time hrs 18-20. The gist of the method: as §2
The next data set concerns Caco-2. In words: Cytotoxicity against human Caco2 cells at 128 ug/ml incubated for 2 hrs by MTS assay. It counts as cell-based. The note with it: caco-2, 2 h, dose 128 µg/ml. The gist of the method: as §1
The test system of data set [10] is Enterococcus faecalis. The experiment in a line: Antibacterial activity against Enterococcus faecalis NR-31970 incubated for 18 to 20 hrs under aerobic condition by CLSI protocol based broth microdilution assay. It counts as functional, organism-based. The note with it: time hrs 18-20. An outline of the steps:
as §2

Data set [11] has as its system Enterococcus faecium. In words: Antibacterial activity against Enterococcus faecium NR-28978 incubated for 18 to 20 hrs under aerobic condition by CLSI protocol based broth microdilution assay. Format: functional. The note with it: time hrs 18-20. The gist of the method: as §2
Data set [12] deals with Enterococcus faecium. In words: Antibacterial activity against Enterococcus faecium HM965 incubated for 18 to 20 hrs under aerobic condition by CLSI protocol based broth microdilution assay. The note with it: time hrs 18-20. Format: functional. An outline of the steps:
as §2

The test system of data set [13] is Enterococcus faecium. The experiment in a line: Antibacterial activity against Enterococcus faecium NR-31972 incubated for 18 to 20 hrs under aerobic condition by CLSI protocol based broth microdilution assay. Format: functional. Particulars: time hrs 18-20. The gist of the method: as §2
Data set [14] deals with Enterococcus faecium. In words: Antibacterial activity against Enterococcus faecium NR-32052 incubated for 18 to 20 hrs under aerobic condition by CLSI protocol based broth microdilution assay. Format: functional. The note with it: time hrs 18-20. The gist of the method:
as §2

Data set [15] relates to Enterococcus faecalis. The experiment in a line: Antibacterial activity against Enterococcus faecalis HM-334 incubated for 18 to 20 hrs under aerobic condition by CLSI protocol based broth microdilution assay. The note with it: time hrs 18-20. It counts as functional. The gist of the method: as §2
Data set [16] has as its system Enterococcus faecium. The experiment in a line: Inhibition of carbonic anhydrase in Enterococcus faecium ATCC 700221 assessed as antibacterial activity incubated for 18 to 20 hrs in presence of ambient air by CLSI protocol based broth microdilution assay. The note with it: time hrs 18-20. An outline of the steps:
(§3)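 CLSI broth microdilution: inoculum about 5 × 10⁵ CFU/mL in trypticase soy broth with serial dilutions of agents. Paired plates incubated at 37 °C for 18–20 h, one set in ambient air ("normal"), the other under 5% CO₂. MIC is the lowest concentration completely inhibiting visible growth.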

The test system of data set [17] is Enterococcus faecium. The experiment in a line: Inhibition of carbonic anhydrase in Enterococcus faecium ATCC 700221 assessed as antibacterial activity incubated for 18 to 20 hrs in presence of 5% CO2 by CLSI protocol based broth microdilution assay. The note with it: time hrs 18-20. An outline of the steps:
as §3

In brackets after ≈: the same amount, converted by molar mass. Activity calls are given as the source filed them. Where only a bound is given, the exact number is not on record here.

Turning to `NS(=O)(=O)c1nnc(NC(=O)C2CCCCC2)s1`, the CC50 (commonly the concentration giving 50% cytotoxicity) at 2 h in data set [1] was > 128 µg/mL. For the same compound, the MIC – broadly, the smallest concentration in the dilution series that meets the test's criterion for growth inhibition – in the data set on Enterococcus faecium [2] was determined as 0.5 µg/mL (≈ 1.72 µM); in the data set on Enterococcus faecium [3], 0.5 µg/mL (≈ 1.72 µM); in the data set on Enterococcus faecium [5] it was 0.25 µg/mL (≈ 0.861 µM); in the data set with Enterococcus faecalis [6], 0.5 µg/mL (≈ 1.72 µM); against Enterococcus faecium [7] it was 0.5 µg/mL (≈ 1.72 µM); in the data set with Enterococcus faecium [8], 0.5 µg/mL (≈ 1.72 µM). Moreover, the minimum inhibitory concentration (MIC) in the data set with Enterococcus faecium [9] stood at 0.5 µg/mL (≈ 1.72 µM); with Enterococcus faecium [11], 0.5 µg/mL (≈ 1.72 µM); in the data set with Enterococcus faecium [12] it was 0.25 µg/mL (≈ 0.861 µM); against Enterococcus faecium [13], 0.25 µg/mL (≈ 0.861 µM); in the data set on Enterococcus faecium [14], 0.5 µg/mL (≈ 1.72 µM); in the data set on Enterococcus faecalis [15], 0.25 µg/mL (≈ 0.861 µM). The result in the data set with Enterococcus faecalis [4] and in the data set on Enterococcus faecalis [10] was Active. In the data set with Caco-2, the Activity entry is recorded as “Non-Toxic”.

As for `NS(=O)(=O)c1nnc(NC(=O)CCC2CCCC2)s1`, the CC50 at 2 h in data set [1] was > 128 µg/mL. In addition, the MIC against Enterococcus faecium [2] amounted to 0.06 µg/mL (≈ 0.197 µM); against Enterococcus faecium [3] it was 0.06 µg/mL (≈ 0.197 µM); against Enterococcus faecium [5], 0.03 µg/mL (≈ 0.0986 µM); with Enterococcus faecalis [6], 0.06 µg/mL (≈ 0.197 µM); against Enterococcus faecium [7] it was 0.03 µg/mL (≈ 0.0986 µM); in the data set on Enterococcus faecium [8] it was 0.06 µg/mL (≈ 0.197 µM). Also, the minimal inhibitory concentration (MIC) was found to be 0.03 µg/mL (≈ 0.0986 µM) against Enterococcus faecium [9]; 0.125 µg/mL (≈ 0.411 µM) against Enterococcus faecium [11]; 0.06 µg/mL (≈ 0.197 µM) against Enterococcus faecium [12]; 0.03 µg/mL (≈ 0.0986 µM) in the data set on Enterococcus faecium [13]; 0.06 µg/mL (≈ 0.197 µM) in the data set with Enterococcus faecium [14]; 0.015 µg/mL (≈ 0.0493 µM) in the data set with Enterococcus faecalis [15]. Moreover, in the data set with Enterococcus faecium [16], the inhibition entry is “Active”. In addition, in the data set with Enterococcus faecium [17], the inhibition result was “inactive”. The result in the data set on Enterococcus faecalis [4] and in the data set on Enterococcus faecalis [10] was Active. In addition, the Activity result with Caco-2 is listed as “Non-Toxic”.

In the case of `CC(C)(C)CC(=O)Nc1nnc(S(N)(=O)=O)s1`, in data set [1], the CC50 at 2 h was > 128 µg/mL. The minimum inhibitory concentration (MIC) amounted to 0.015 µg/mL (≈ 0.0539 µM) with Enterococcus faecium [2]; 0.007 µg/mL (≈ 0.0251 µM) with Enterococcus faecium [3]; 0.03 µg/mL (≈ 0.108 µM) against Enterococcus faecium [5]; 0.03 µg/mL (≈ 0.108 µM) against Enterococcus faecalis [6]; 0.06 µg/mL (≈ 0.216 µM) against Enterococcus faecium [7]; 0.007 µg/mL (≈ 0.0251 µM) in the data set on Enterococcus faecium [8]. Further, the MIC in the data set on Enterococcus faecium [9] came to 0.015 µg/mL (≈ 0.0539 µM); in the data set with Enterococcus faecium [11] it was 0.03 µg/mL (≈ 0.108 µM); against Enterococcus faecium [12], 0.015 µg/mL (≈ 0.0539 µM); against Enterococcus faecium [13], 0.015 µg/mL (≈ 0.0539 µM); in the data set on Enterococcus faecium [14], 0.015 µg/mL (≈ 0.0539 µM); against Enterococcus faecalis [15] it was 0.03 µg/mL (≈ 0.108 µM). The inhibition entry with Enterococcus faecium [16] is “Active”. For the same compound, the inhibition result in the data set on Enterococcus faecium [17] was “inactive”. Besides, the result with Enterococcus faecalis [4] and with Enterococcus faecalis [10] was Active. For the same compound, in the data set on Caco-2, the Activity entry is given as “Non-Toxic”.

For the compound `CC(C)(C)C(=O)Nc1nnc(S(N)(=O)=O)s1`, the cytotoxic concentration (CC50) at 2 h in data set [1] was > 128 µg/mL. Also, the MIC with Enterococcus faecium [2] was determined as 0.5 µg/mL (≈ 1.89 µM); against Enterococcus faecium [3] it was 0.5 µg/mL (≈ 1.89 µM); in the data set with Enterococcus faecium [5] it was 0.5 µg/mL (≈ 1.89 µM); against Enterococcus faecalis [6], 0.5 µg/mL (≈ 1.89 µM); with Enterococcus faecium [7], 0.5 µg/mL (≈ 1.89 µM); against Enterococcus faecium [8] it was 0.25 µg/mL (≈ 0.946 µM). Further, the MIC with Enterococcus faecium [9] stood at 0.5 µg/mL (≈ 1.89 µM); in the data set with Enterococcus faecium [11] it was 0.25 µg/mL (≈ 0.946 µM); in the data set on Enterococcus faecium [12], 0.25 µg/mL (≈ 0.946 µM); in the data set on Enterococcus faecium [13], 1 µg/mL (≈ 3.78 µM); with Enterococcus faecium [14] it was 0.5 µg/mL (≈ 1.89 µM); in the data set on Enterococcus faecalis [15], 0.5 µg/mL (≈ 1.89 µM). Further, the result with Enterococcus faecalis [4] and with Enterococcus faecalis [10] was Active. Moreover, in the data set with Caco-2, the Activity entry is “Non-Toxic”.

`NS(=O)(=O)c1nnc(NC(=O)CCc2ccccc2)s1`: the CC50 at 2 h in data set [1] was > 128 µg/mL. In addition, the minimum inhibitory concentration (MIC) with Enterococcus faecium [2] was 0.25 µg/mL (≈ 0.8 µM); against Enterococcus faecium [3], 0.25 µg/mL (≈ 0.8 µM); against Enterococcus faecium [5] it was 0.125 µg/mL (≈ 0.4 µM); with Enterococcus faecalis [6], 0.125 µg/mL (≈ 0.4 µM); in the data set on Enterococcus faecium [7], 0.125 µg/mL (≈ 0.4 µM); in the data set on Enterococcus faecium [8], 0.125 µg/mL (≈ 0.4 µM). For the same compound, the minimal inhibitory concentration (MIC) in the data set on Enterococcus faecium [9] came to 0.25 µg/mL (≈ 0.8 µM); in the data set with Enterococcus faecium [11], 0.5 µg/mL (≈ 1.6 µM); in the data set on Enterococcus faecium [12] it was 0.06 µg/mL (≈ 0.192 µM); against Enterococcus faecium [13] it was 0.125 µg/mL (≈ 0.4 µM); against Enterococcus faecium [14], 0.5 µg/mL (≈ 1.6 µM); against Enterococcus faecalis [15], 0.015 µg/mL (≈ 0.048 µM). In the data set with Enterococcus faecium [16], the inhibition result is “Active”. Moreover, in the data set with Enterococcus faecium [17], the inhibition result is “inactive”. The Activity entry in the data set on Caco-2 was “Non-Toxic”.
